We go through 38 molecules from ChEMBL document CHEMBL4513216, “Probing the Open Global Health Chemical Diversity Library for Multistage-Active Starting Points for Next-Generation Antimalarials” (ACS Infect Dis, 2020).

Molecules are shown by their SMILES.

A short description of this data set: Toxicity liver stage against HepG2, at 10uM. The settings on record: human, HepG2-A16-CD81EGFP cells; read-out: INHIBITION
The data set is classed as cell-based. More on the design: test concentration 10 uM, cell line HepG2-A16-CD81EGFP. The gist of the method: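 Uninfected HepG2-A16-CD81EGFP cells, 3 × 10^3 per well, 1536-well, plated on prespotted compound at 10 μM final, parasite-free screening media added to match infected plates; puromycin 10 μM positive, DMSO 0.5% negative; run in parallel with 48 h PbLuc assay at 37 °C, 5% CO2; viability by CellTiter-Glo luminescence, normalized to controls.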
Consider `COc1ccc2c(c1)OCC(CNC(=O)c1ccc(=O)n(C)c1)C2` (stereo not drawn), for which the cytotoxicity at 10 µM is -11.2%.

For the molecule `Cc1cccc(C2CCCN2Cc2nc(N)nc(N(C)C)n2)c1C` (stereo not drawn), the cytotoxicity at 10 µM is -12.5%. With `CCOc1ccc(S(=O)(=O)NCCCc2ccc(N(C)C)cc2)cc1C`, the cytotoxicity at 10 µM was 0.279%. For `c1ccc(-c2nc(CN3CCCC3Cn3cncn3)cs2)cc1` (stereo not drawn) the value was -14%; for `CN(Cc1cccnc1)C[C@H]1CC[C@@H](Cc2ccc3c(cnn3C)c2)O1`, 5.15%; for `Cn1cc(C2CCCN2C(=O)c2cnc(C3CC3)s2)cn1` (stereo not drawn), -2.05%. For `Cc1nc(C)c(CC(=O)N2C[C@@H](C(=O)O)[C@H](c3ccncc3)C2)s1` the value was -127%. As for `CCc1ncc(C(=O)N2C[C@@H](C)O[C@@H](C)C2)cn1`, the cytotoxicity at 10 µM was -4.34%. Consider `Nc1nccnc1C(=O)N1CCN(CCOc2ccccc2)CC1`, for which the cytotoxicity at 10 µM amounted to 12.8%. `CS(=O)(=O)NC[C@]12COC[C@H]1CN(C(=O)c1ccncn1)C2`: the cytotoxicity at 10 µM came out at 9.2%. In the case of `CNC(=O)c1cc2c(nc1NCC1CC1)CCN(c1ncccn1)CC2` it was 0.283%. In the case of `O=C(OC1CCC1)c1ncccc1OCC(F)(F)F`, the cytotoxicity at 10 µM is -12.6%.

Turning to `CCOC(=O)NC(C(=O)NCc1ccc(N2CCCCC2)nc1)C(C)C` (stereo not drawn), the cytotoxicity at 10 µM is -6.09%.

For the molecule `Cc1ccc(CN2CCN(C3CCSCC3)CC2CCO)o1` (stereo not drawn), the cytotoxicity at 10 µM was -3.96%.

Take `COc1ccc(-n2ccc(C(=O)NCCN3CCCCC3)n2)cc1`: the cytotoxicity at 10 µM is -2.87%. For `CC(C)Cc1nc(C[S+]([O-])CC(=O)NCc2ccccc2)no1` (stereo not drawn), the cytotoxicity at 10 µM was -6.45%.

For the molecule `CC(=O)c1ccc(C(=O)NCc2ccnc(N(C)C)n2)cc1`, the cytotoxicity at 10 µM came to 0.69%. For `CCN(Cc1ccncc1)c1cc(C2CCN2C(C)=O)nc(C)n1` (stereo not drawn) the value was 5.25%.

With `COc1cc2[nH]c(=O)c(CN3CCC[C@@H]3C(N)=O)cc2c(OC)c1OC`, the cytotoxicity at 10 µM was -6.84%. For `COC1COC2(CCN(c3ccc(C#N)cc3)CC2)C1` (stereo not drawn) the value was -79.6%. In the case of `Cn1c(-c2cc3n(n2)CCCN(CC(=O)O)C3)nc2ccccc21` it was 2.68%; in that of `c1cnc(NCc2nnn3c2CN(Cc2ccco2)CCC3)nc1`, 9.08%; in that of `CSCCC(=O)N1CCC(Oc2cc(C)ccc2F)(C(=O)O)CC1`, -6.02%. In the case of `NC(=O)Cc1csc(NC(=O)C2CSCCC(=O)N2)n1` (stereo not drawn), the cytotoxicity at 10 µM worked out at 0.722%.

`Cc1nc(CCCN2CCOCC2)n(Cc2ccc(F)cc2)n1`: the cytotoxicity at 10 µM is 1.69%. For `OCC1CCCCN1CCn1ccnc1-c1nc2ccccc2[nH]1` (stereo not drawn) the value was 8.89%; for `CC(C(=O)NN1CCOCC1)n1nc(C(F)(F)F)c(Cl)c1C1CC1` (stereo not drawn), -0.37%. Turning to `Cc1ccccc1CN(C)Cc1nc2c(cnn2C)c(=O)[nH]1`, the cytotoxicity at 10 µM was 2.51%.

For the molecule `O=C(Nc1cccc2c1CCCC2)c1cccc(CN2CC[C@H](O)C2)c1`, the cytotoxicity at 10 µM was -9.32%. For `Cc1cnn(CCC(=O)N(CC2CN(C)CCO2)c2nccs2)c1` (stereo not drawn) the value was -5.82%.

Regarding `CN(C)CCCNC(=O)CNC(=O)N1CCc2c([nH]c3ccccc23)C1`, the cytotoxicity at 10 µM worked out at 3.33%. For `COCCN1C(=O)[C@]2(CC[C@@H]3CN(Cc4ccccc4F)C[C@@H]32)N=C1C` the value was -0.0957%; for `COc1cccc(N2CCN(Cc3ccc(NC(C)=O)cc3)CC2=O)c1`, -15.4%.

In the case of `Cc1nc(CN(C)C2CCN(Cc3nc4ccccc4s3)C2)no1` (stereo not drawn), the cytotoxicity at 10 µM was -4.27%.

With `Cn1cc(Cl)c(CN2CCn3nc(C(=O)Nc4ccccc4)cc3C2)n1`, the cytotoxicity at 10 µM was -2.8%.

For the molecule `CNC(=O)c1ccc(C2CCCN(C(=O)c3c(C)noc3C)C2)nc1` (stereo not drawn), the cytotoxicity at 10 µM is -9.88%.

Turning to `CC[C@@H]1N(Cc2ccc(OC)cc2)CCC[C@]12CCC(=O)N2CCOC`, the cytotoxicity at 10 µM worked out at 14%. For `Cc1nc(CC(=O)N2CCC(c3ccn4nccc4n3)CC2)cs1` the value was -0.956%.
